Results as given in the EternaBench riboswitch data.

Tested on: MS2 coat protein
Test: apparent Kd, MS2 coat protein; higher = weaker binding; RNA-MaP array; FMN 200 µM where present
Procedure, shortened: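 Designs were transcribed by stalled E. coli RNA polymerase on Illumina sequencing-chip clusters. They were titrated with SNAP-549-labelled MS2 coat protein from 0.7 or 1.5 nM, doubling to 3 µM, without and then with constant ligand. Buffer: 100 mM Tris-HCl pH 7.5, 80 mM KCl, 4 mM MgCl2, BSA, DTT, yeast tRNA, Tween-20. Green signal was normalised to red-channel RNA signal and control-cluster median Fmax. Apparent Kd is the median of filtered per-cluster binding-curve fits.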

[1] = designed as: OFF switch for flavin mononucleotide, no ligand
[2] = ligand present: flavin mononucleotide, designed as: OFF switch for flavin mononucleotide
[3] = designed as: ON switch for flavin mononucleotide, no ligand
[4] = ligand present: flavin mononucleotide, designed as: ON switch for flavin mononucleotide

Sequence | apparent Kd [1] [nM] | apparent Kd [2] [nM] | apparent Kd [3] [nM] | apparent Kd [4] [nM]
GGAUAGGACAGAGGAUAUACGUGCUAGAGAUACUAGCAAAAUUGCCUCACAUGAGGAUCACCCAUGUAGAAGGCUGUCCUAUCG | 7.72 | 134 | – | –
UCAUUUCUGUAAGGAUAUUAAAACAUGACGAUACAUGAGGAUCACCCAUGUUAAGAAGGUACAAAUACAUAUAAUGCAAUGUUC | 15.7 | 14.8 | – | –
UUUCCGCGAGGAUAUGCGGGUUGUGCUUUUCAUUUUUUAUAACAUGAGGAUCACCCAUGUAGAAGGUGCUUCUU | 186 | 166 | – | –
UCUCAGUGAGGAUAUGCCAGGGACUAAUUCGUCCACCCGUCGCAGAAGGCACAUGAGGAUCACCCAUGUGGAUG | 109 | 54.5 | – | –
GGUGGCGUGAUAACGCUAGAUAUAACAUGAGGAUCACCCAUGUAGGAUAUCCCGCCGAGAGGGCGGGAGAAGGACAAUCAAUGG | 45.2 | 47.2 | – | –
GGAGCUCUCAUUAACAUGAGGAUCACCCAUGUCAAAAGACAUGAGGAUAUGGAUCCUAAUUGGAUCCAGAAGGCAUGGAGCUCC | – | – | 1070 | 54.3
UUGGACGUCGUAGGAUAUGUAGGGUAUUCCUACAUGAGGAUCACCCAUGUUGACAUGGAAGAAGGACAGAAGGACGAUGUCCAU | – | – | 183 | 4.94
UGGUACAUGGGAGGAUAUGGAGUGAAGACAUGAGGAUCACCCAUGUUAUAAAUGCCGAGAGGCAACUAGAAGGCCCAUGUACCU | – | – | 77.7 | 14.3
GUCAGCUCGUGAGGAUAUACAACACUGCUUCGGUAGUGUAUUAAGAUCACAUGAGGAUCACCCAUGUAGAAGGCACGAGCUGAU | 15.1 | 268 | – | –
GUAGCAUAAUCAGGAUAUUCAGAGAAUAGAUAGACAUGAGGAUCACCCAUGUGGCGAAAGCCUAGGGAGAAGGGAUAAUGCUAC | – | – | 190 | 32.5
UUUCCCUGUGUGAGGAUAUACUUGUUUGGGUUUUUGUAGAAGGCACAUGAGGAUCACCCAUGUACUCUGUCCUG | 25.3 | 30.6 | – | –
AGUAAGAUGCAGAAGGUGUCAGCUAGAGCUACGACAUGAGGAUCACCCAUGUACUAGAAACAGUACAAGGAUAUGCAUCUUACA | – | – | 80.2 | 8.27
GUAGCAUUCUGAGGAUAUCCAUACCGGAAACGGACAUGAGGAUCACCCAUGUGGCGAAAGCCUUGGGAGAAGGCAGUAUGCUAC | – | – | 4.87 | 4.34
GAGUGGUAAAGAGGAUAUGCAUUGUUAUUCACUGCAGAAGGUUUUAACAUGAGGAUCACCCAUGUAGGACUAUUCCUGUGUUUC | – | – | 14.6 | 12.5
GCUUGUGAAGGAUAUACUGGCGACAUGCGCUCAACACGCGCACAUGAGGAUCACCCAUGUAGAAGGUCAAACAU | 23.9 | 33 | – | –
AUGAGGUUAGGAUAUACAUGAGGAUCACCCAUGUUGAAGGGUUAGGUAGGCGGAGCUGGUAGAAGGAACGGAGC | 57.3 | 36.9 | – | –
CCGUUGGGCUAGAAGGCUCCGGGAGGACCGCGGAGAGGAUAUAGCACAUGAGGAUCACCCAUGUGGUAUGACCUUAUGUAUUCA | 33.6 | 65.1 | – | –
AUAUUGAUAGUAAGGAUAUGCGUGUGUGUAGUUAUGCAGAAGGUACAUGAGGAUCACCCAUGUAUUAAUGUGUG | 18.1 | 21.6 | – | –
AGUUGUUCAGGAUAUGAUGAAUAUUACAUGAGGAUCACCCAUGUAGAUCCUGAAUAUGAAUCAGAAGGGAAUAUUU | 15.3 | 32.5 | – | –
ACAUGAGGAUCACCCAUGUAUACAUAGGAUAUUGGUGAUCAGGGAUGUUUUACAGGAUAUGUCUGCGAGAAGGAUGCAAGUUGU | – | – | 360 | 70.4
UGUCCAUAGCAGAAGGACAUGAGGAUCACCCAUGUAAUAAAACAUCCAAAUGUAGGAUAUGCUAUGGACUAAGAGCGAAAGCUC | 28.9 | 606 | – | –
UCUGGUCGAGGAUAUACAUAACGUGCUUCGGCACGAGAUCUACAUGAGGAUCACCCAUGUAGAAGGCGACCAGA | 16.7 | 46.7 | – | –
CGUUAAUAUCGAGGAUAUGUCUAGACACAUGAGGAUCACCCAUGUAUGUGUAUAGAAGGCGAUAUUAACAGCAUGUUACAUGCU | – | – | 41 | 16.7
AACUAACAUGAGGAUCACCCAUGUCAGGAUAUGCAUCAAUCAAUCAAUCAAUCAAUCAGCAGAAGGGACACUAC | 16.8 | 19.4 | – | –

Sequence | apparent Kd [1] [nM] | apparent Kd [2] [nM] | apparent Kd [3] [nM] | apparent Kd [4] [nM]
AAGACACAUGAGGAUCACCCAUGUCAAGAGAGACGAGGAUAUCUGAAUUAAUUAAAUUAAGGAGAAGGCGUGAAAA | – | – | 78.9 | 30.9
UGAGCCUCGUGAGGAUAUACAUGAGGAUCACCCAUGUAAUAAAGUGAACGGAGGAAACUCCGAAUGUAGAAGGCACGAGGCUUA | 18.7 | 146 | – | –
CAGUCUACAGGAUAUACAUGAGGAUCACCCAUGUGUUUUCACUUUCAGUAGUCUAUAUGUAGAAGGGUAGACUG | 24.8 | 90.1 | – | –
UUAUGUGGCGUAGGAUAUCAUUAGAUUUGUAAUUUAAUUGUAAUUUCCAUAUGAGAAGGACGUAUACAUGAGGAUCACCCAUGU | 14.8 | 17.7 | – | –
AAGAAAGUUUACGAGGAUAUGUUCCGCAUAACAUGAGGAUCACCCAUGUGAACAAGAAAGGCGACGCAGAAGGCGUGAGCAAAGA | – | – | 359 | 43.2
AGUGCGUAUGUGAGGAUAUGCUGGUCCUUGGAUCGGCAGAAGGCACAUGAGGAUCACCCAUGUGGUGUCGUACU | 381 | 20 | – | –
AGUACUCAAAGAGUACGCAUACGCACAUGAGGAUCACCCAUGUAGGAUAUGCUACUCAAAGAGUAGUAGAAGGACAUAUACCUC | 4.31 | 4.46 | – | –
GCAGCACAGAUUUACAUGAGGAUCACCCAUGUCUAUUGAGAUGAGGAUAUGCAUCGAAUGAAGUUGCAGAAGGCAUUGUGCUGC | – | – | 7.51 | 6
AGAGUGUCAGGAUAUCCUGCUGUGCGGAAUCUGUAUUCACGGGAGAAGGGACAUGAGGAUCACCCAUGUUUGAG | 18.9 | 28.1 | – | –
AUAAUGCGUGCUACGCAAAAUAACGCAGAAGGCCAACAUGAGGAUCACCCAUGUAAAAGAAAGAUGGAGGAUAUGCGGUUUGGC | – | – | 51 | 6.74
GACAUGAGGAUCACCCAUGUCCGGGCCAAGAGAAGAAAUACCAGAAGGACCGGCAGAAAUGUGCGGUAGGAUAUGGGAUUCGUG | – | – | 36.4 | 9.15
AUACAUGAGGAUCACCCAUGUUACAUGGUCUUGAUAUUACGUAGAAGGAUGAUAUUAUUAUUAGCAUAGGAUAUACAAUUUGUA | 57.5 | 44 | – | –
GCAGCACUGUAGAACAUGAGGAUCACCCAUGUCGAUUGUUAUGAGGAUAUGCAUCGUAUGAAGAUGCAGAAGGCAUUGUGCUGC | – | – | 5.59 | 5.16
GCCAACGCAUGAGGAUAUGCUCCCGUUUCGGGAGCAGAAGGCAUGUCAUAAGACAUGAGGAUCACCCAUGUAGUUAAGAUGGCA | – | – | 474 | 20.1
AAAACUGCUCAGGAUAUUUGUGUGUCAGGGCAUAAAGAAGGGAGCACAUGAGGAUCACCCAUGUGUUGGGUUCC | 98.5 | 149 | – | –
GGGCUGUCAGGAUAUCUCGGGCUCGGGUAAAUCUGGGUCUGGGAGAAGGGACAUGAGGAUCACCCAUGUGGCCC | 34.3 | 37.9 | – | –
GUCGUGUGAGGAUAUCUGAUGUCUAACUUCGGUUAGACAUCAGAGAAGGCACAUGAGGAUCACCCAUGUCCGAC | 195 | 298 | – | –
AACCAUGAGCGAGGAUAUCACCCUACGGAGUGGUGAGAAGGCGCAACAUGAGGAUCACCCAUGUACAAAUGCGGGACCCUUUUC | 31 | 92.6 | – | –
ACAAUACAUGAGGAUCACCCAUGUUAGGAUAUACGCAUGCAUGCAUGCAUGCAUGCAAGUAGAAGGAACCAUGC | 28.6 | 26.8 | – | –
GUAGAGUAAGGAUAUGCUGAAUAGGAUAGAAUGGUUAGAAAGUAGAAGGUACAUGAGGAUCACCCAUGUAAUGU | 24.9 | 25.7 | – | –
AUCAGCUCGUCAGGAUAUACGUCACGGCGUCAGCAGUGUGGUAAGAUCACAUGAGGAUCACCCAUGUAGAAGGGACGAGCUGAU | 19.5 | 226 | – | –
GGUCUUCAAGUCAGGAUAUCGUCUAAUCGAUCUAACGAGAAGGGACAUGAGGAUCACCCAUGUCGUCUCAUCAG | 19.1 | 28.5 | – | –
CACGAUGAUGUAGGAUAUAUGCUGGAAUACAGCAUAGAAGGACAUGAGGAUCACCCAUGUUAAGUGCCUCCAAGUAACAUCGUG | 15.4 | 22.4 | – | –
AAUUAAUUAAUUAAGUACAUGAGGAUCACCCAUGUAAGUGAUCAGGAUAUCAGCUCGAUUAGAGCUGAGAAGGGAUCCAUGUAC | – | – | 531 | 303
